The values below come from PubChem BioAssay AID463191 (Sanford-Burnham Center for Chemical Genomics, 2010).

The source made the active and inactive calls.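 Rule for the calls: active = compounds whose mean IC50 across repeat dose response tests falls below a set limit; inactive = the rest.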

The subject of this assay is AML12 mouse hepatocytes, BODIPY lipid droplet imaging. The assay is described as follows: potency against lipid droplet buildup in liver cells – imaging, AML12 mouse hepatocytes, high-content, dose response (AID 463191). The note with it: cells loaded with 100 µM oleic acid. In short, it runs like this: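 System – AML12 mouse hepatocyte cell line, lipid droplet imaging · Reagent – oleic acid at 100 µM final for lipid loading · Compound dosing – 7 doses, 0.5–32 µM, 0.32% DMSO · Schedule – cells grown about 20 h at 37 °C, then overnight compound exposure · Read-out – IC50 from per-cell lipid droplet intensity · Replication – duplicate points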
As to `Cc1cc(C(=O)OC(C)C(=O)Nc2nc(-c3ccccc3)cs2)c(C)o1` (configuration not stated), the 50% inhibitory concentration (IC50) (usually the concentration that inhibits the measured activity by half) is 758 nM.
Under `CCOc1ccc(CCNC(=O)COC(=O)c2cc(OC)cc(OC)c2)cc1OCC` stands 6120 nM (inactive); under `COc1ccc2c(c1)c(CC(=O)Nc1ccc(C(C)=O)cc1)c(C)n2C(=O)c1ccc(Cl)cc1`, 2880 nM.
Under `CCOc1ccc(CCNC(=O)c2nnc(Cc3ccc(F)cc3)o2)cc1OCC` stands 1570 nM; under `COC(=O)/C(=C\c1ccc2c(c1)c1ccccc1n2C)NC(=O)c1ccccc1`, 3300 nM; under `CCOc1ccccc1Nc1nnc(SC(C)C(=O)Nc2nc(-c3ccccc3)cs2)s1` (configuration not stated), 1250 nM.
For `COc1ccc(NC(=O)CN2C(=O)NC(c3ccccc3)(c3ccccc3)C2=O)cc1OC`, the 50% inhibitory concentration (IC50) was 1600 nM.
With `CCOc1ccc(CCNC(=O)c2cccs2)cc1OCC`, the IC50 was 2350 nM.
Consider `CCOc1ccc(CCNC(=O)c2cc3sccc3n2CC)cc1OCC`, for which the IC50 was less than 500 nM.
Under `CCOc1ccc2nc(-c3ccccc3)nc(SCC(=O)Nc3ncc(C)s3)c2c1` stands less than 500 nM; under `CCCCn1c(=O)[nH]c(=O)c2c1nc(-c1ccc(-c3ccccc3)cc1)n2C`, 9970 nM (inactive); under `COc1ccc(-c2csc(NC(=O)c3ccc(OCC(=O)N4CCOCC4)c(OC)c3)n2)cc1OC`, 1900 nM.
Consider `CCOc1ccc(CCNC(=O)CSc2cc(=O)n(C)c3ccccc23)cc1OCC`, for which the IC50 is 823 nM.
Under `COCCCn1c(SCC(=O)Nc2ccc(NC(=O)c3ccco3)c(OC)c2)nc2ccccc2c1=O` stands 1850 nM; under `COc1ccc(C(C(=O)NC(C)(C)C)N(CC2CCCO2)C(=O)CCC(=O)Nc2cc(C)on2)cc1` (configuration not stated), 4950 nM.
Regarding `CCOc1ccc(CCNC(=O)C2CC=CCC2C(=O)OC(C)C)cc1OCC` (configuration not stated), the IC50 was 746 nM.
`CC1CCCN(C2=C(NS(=O)(=O)c3ccc(Br)cc3)C(=O)c3ccccc3C2=O)C1` (configuration not stated): the IC50 was 927 nM.
Next, `COc1ccc(CCNC(=O)CCOc2cc(C)ccc2C)cc1OC`: 4550 nM; `CCOc1ccc(CCNC(=O)COC(=O)c2cc(OC)c(OC)c(OC)c2)cc1OCC`: 559 nM; `CCOc1ccc(CCNC(=O)c2ccc3ccccc3n2)cc1OCC`: 1310 nM.
Turning to `Cc1cc(C)cc(NC(=O)CSc2nc3ccccc3nc2N2CCCC2)c1`, the IC50 was 2110 nM.
Next, `CCOc1ccc(CCNC(=O)C(C)n2nc(C)n3c(cc4occc43)c2=O)cc1OCC` (configuration not stated): 3610 nM; `COc1ccc(NC(=O)CSc2nc3ccccc3nc2N2CCCCC2)cc1`: 1180 nM; `COc1ccc(C(=O)OC(C)C(=O)Nc2cc(C(F)(F)F)ccc2Cl)c(OC)c1OC` (configuration not stated): 850 nM.
Turning to `COc1cc(NC(=O)c2cccs2)c(OC)cc1NC(=O)CCC(=O)Nc1ccc(C)cc1`, the IC50 is 790 nM.
Regarding `COc1cc(NC(=O)c2ccco2)c(OC)cc1NC(=O)CCC(=O)Nc1cc(C)cc(C)c1`, the IC50 was less than 500 nM.
Under `CCOc1cc(CNC(=O)CCCn2c(=O)c3cccn3c3cccnc32)cc(OCC)c1OCC` stands 540 nM.
Next, `CCCCCn1c(N)c(-c2nc3ccccc3s2)c2c([N+](=O)[O-])nn(CC)c(=O)c21`: 7460 nM (inactive).
In the case of `Cc1ccc(-n2nc3c(=O)n(CC(=O)NC4CCCCC4)nc(C)c3c2C)cc1`, the IC50 is 4730 nM.
Regarding `CCOc1ccc(CCNC(=O)c2cc(C)nc3ccccc23)cc1OCC`, the IC50 is 6400 nM (inactive).
Next, `COc1ccc(CCNC(=O)[C@H](C)N2C(=O)N3CCc4c([nH]c5ccccc45)[C@@]3(C)C2=O)cc1OC`: 1780 nM; `COc1ccc(-c2csc(NNC3=NCCCCC3)n2)cc1`: 1420 nM; `COc1ccc(C)cc1NC(=O)C/C(C)=N/NC(=O)Cc1cccc2ccccc12`: 13800 nM (inactive).
Take `Cc1cc(C)c(C(=O)NC2CCCc3c2cnn3-c2cccc(C)c2C)o1` (configuration not stated): the IC50 was 21600 nM (inactive).
Turning to `CCCC1(c2ccccc2)NC(=O)N(CC(=O)Nc2cc(C)ccc2OC)C1=O` (configuration not stated), the IC50 is > 32000 nM (inactive).
Under `Nc1nc(-c2ccccc2)c(N=Nc2cccc3ccccc23)s1` stands 525 nM; under `CCOc1ccccc1NC(=O)CCC(=O)Nc1ccccc1OCC`, 4180 nM; under `CCN(CC)c1ccc(NC(=O)CCc2nnc3ccc(N4CCCC4)nn23)c(C)c1`, 2350 nM.
Under `CCOc1ccc(CCNC(=O)Nc2ccccc2C)cc1OCC` stands 2030 nM; under `COc1ccc(CCNC(=O)c2cc3c(F)cccc3s2)cc1OC`, 5420 nM (inactive); under `CCOc1ccc(C(=O)NCC(=O)NC(C)CCc2ccccc2)cc1OCC` (configuration not stated), 858 nM.
Turning to `COc1ccc(NC(=O)CCC(=O)Nc2cc(OC)c(NC(=O)c3cccs3)cc2OC)cc1`, the IC50 is 710 nM.
Next, `CCOc1ccc(CN(C)C(=O)CNC(=O)c2ccc3ccccc3c2)cc1OC`: 809 nM; `CCCCc1ccc(NC(=O)CSc2nnc(C)c(=O)n2N)cc1`: 1270 nM.
Next, `CCOc1ccc(CCNC(=O)CSc2cc(=O)n(CC)c3ccccc23)cc1OCC`: 1100 nM.
In the case of `CCN(CC(=O)Nc1ccccc1C(F)(F)F)C(=O)c1cc(-c2cccs2)nn1-c1ccccc1`, the IC50 was 2030 nM.
Under `CCCN1C(=O)/C(=C\C=C2\N(CC)c3ccccc3C2(C)C)SC1=S` stands less than 500 nM; under `COc1ccc(-c2csc(NC(=O)c3ccc(OCC(=O)N4CCOCC4)c(OC)c3)n2)cc1`, 782 nM; under `CCC(C(=O)NCc1cccc(C)c1)n1nc(C)c2c(C)n(-c3ccccc3)nc2c1=O` (configuration not stated), 6770 nM (inactive).
Consider `CCOc1ccc(CCNC(=O)Cn2cccc2C(=O)c2ccccc2)cc1OCC`, for which the IC50 was 1640 nM.
`CCc1nn2c(N3CCOCC3)cc(C)nc2c1-c1ccc(F)cc1`: the IC50 is less than 500 nM.
Next, `CCCc1cc(N2CCCC2)n2nc(C)c(-c3ccccc3)c2n1`: 1100 nM; `O=C1C(NS(=O)(=O)c2cccs2)=C(N2CCN(c3cccc(C(F)(F)F)c3)CC2)C(=O)c2ccccc21`: 751 nM.
Under `CCOc1ccc(CCNC(=O)CN2CCN(Cc3ccccc3C)C2=O)cc1OCC` stands 924 nM.
Under `COc1ccc(CCNC(=O)CN2C(=O)c3cccc4cccc(c34)C2=O)cc1OC` stands 5770 nM (inactive); under `CCOc1ccc(CCNC(=O)Cn2nc(C)n3cccc3c2=O)cc1OCC`, 2000 nM.
For `COc1ccc(C(C(=O)NC(C)(C)C)N(CCC(C)C)C(=O)CCC(=O)Nc2cc(C)on2)cc1` (configuration not stated), the IC50 was 1200 nM.
Next, `CCC(C)(C)NC(=O)C(c1ccc(OC)cc1)N(Cc1cccs1)C(=O)CCC(=O)Nc1cc(C)on1` (configuration not stated): 2240 nM; `COc1ccc(CCNC(=O)Cc2cccc(C(F)(F)F)c2)cc1OC`: 9060 nM (inactive); `COc1ccccc1CNS(=O)(=O)c1ccc2c(c1)CC(C)N2C(=O)C1CCC1` (configuration not stated): 680 nM.
Under `COc1ccc(C(=O)OCC(=O)NC(C)CCc2ccccc2)c(OC)c1` (configuration not stated) stands 10600 nM (inactive).
Under `CCOc1ccc(CCNC(=O)Cn2ncn3nc(-c4ccc(OC)cc4)cc3c2=O)cc1OCC` stands less than 500 nM.
